Tests used:
[1] = tested on: Onchocerca gutturosa; assay: Mean motility score for treated Onchocerca gutturosa involving LLCMK2 feeder cells at a concentration of 4.88*10e-8M at 48 h; type: functional
In short: (§1)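 Single male O. gutturosa worms (obtained following abattoir slaughter) per well in Eagle's MEM with 10% heat-inactivated fetal calf serum, penicillin, streptomycin, amphotericin B and bicarbonate, over LLCMK2 feeder cells, 5% CO2 in air. Drug dissolved in DMSO; controls received matched DMSO ≤0.016%. Motility scored 0 (immotile) to 10 (maximum control activity) every 30 min to 4.5 h, then days 1, 2, 3, 4, 7.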

[2] = tested on: Onchocerca volvulus; assay: Mean motility score for treated Onchocerca volvulus excluding LLCMK2 feeder cells at a concentration of 5*10e-5 M at 1.5 h
[3] = tested on: Onchocerca gutturosa; assay: Mean motility score for treated Onchocerca gutturosa involving LLCMK2 feeder cells at a concentration of 3.1*10e-6 M at 1 h; type: functional; in short: as §1
[4] = tested on: Onchocerca gutturosa; assay: Mean motility score for treated Onchocerca gutturosa involving LLCMK2 feeder cells at a concentration of 3.1*10e-6 M at 2.5 h; type: functional; in short: as §1
[5] = tested on: Onchocerca volvulus; assay: Mean motility score for treated Onchocerca volvulus excluding LLCMK2 feeder cells at a concentration of 5*10e-5 M at 24 h
[6] = tested on: Onchocerca gutturosa; assay: Mean motility score for treated Onchocerca gutturosa involving LLCMK2 feeder cells at a concentration of 5*10e-5 M at 0.5 h; type: functional; in short: as §1
[7] = tested on: Onchocerca gutturosa; assay: Mean motility score for treated Onchocerca gutturosa involving LLCMK2 feeder cells at a concentration of 3.05*10e-8 M at 0.5 h; type: functional
In short: (§2)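 One male O. gutturosa per well over LLCMK2 feeder cells in MEM with 10% heat-inactivated FCS, antibiotics and bicarbonate, 5% CO2; compound introduced in DMSO (≤0.016%, equal DMSO in controls). Motility scored 0 (immotile) to 10 (maximal control activity) every 30 min to 4.5 h, then at 1, 2, 3, 4 and 7 days.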

[8] = tested on: Onchocerca gutturosa; assay: Mean motility score for treated Onchocerca gutturosa involving LLCMK2 feeder cells at a concentration of 3.1*10e-6 M at 2 h; type: functional; in short: as §1
[9] = tested on: Onchocerca gutturosa; assay: Mean motility score for treated Onchocerca gutturosa involving LLCMK2 feeder cells at a concentration of 3.1*10e-6 M at 3.5 h; type: functional; in short: as §1
[10] = tested on: Onchocerca gutturosa; assay: Mean motility score for treated Onchocerca gutturosa involving LLCMK2 feeder cells at a concentration of 4.88*10e-8M at 72 h; type: functional; in short: as §1
[11] = tested on: Onchocerca gutturosa; assay: Mean motility score for treated Onchocerca gutturosa involving LLCMK2 feeder cells at a concentration of 1.95*10e-8 M at 2.5 h; type: functional; in short: as §2
[12] = tested on: Onchocerca gutturosa; assay: Mean motility score for treated Onchocerca gutturosa involving LLCMK2 feeder cells at a concentration of 1.95*10e-8 M at 0.5 h; type: functional; in short: as §2
[13] = tested on: Onchocerca gutturosa; assay: Mean motility score for treated Onchocerca gutturosa involving LLCMK2 feeder cells at a concentration of 3.1*10e-6 M at 168 h; type: functional; in short: as §1
[14] = tested on: Onchocerca gutturosa; assay: Mean motility score for treated Onchocerca gutturosa involving LLCMK2 feeder cells at a concentration of 3.05*10e-8 M at 2.5 h; type: functional; settings: in the assay text read “3.05*10e-9 M” for “3.05*10e-8 M”; in short: as §2
[15] = tested on: Onchocerca gutturosa; assay: Mean motility score for treated Onchocerca gutturosa involving LLCMK2 feeder cells at a concentration of 4.88*10e-8M at 1 h; type: functional; in short: as §1
[16] = tested on: Onchocerca gutturosa; assay: Mean motility score for treated Onchocerca gutturosa involving LLCMK2 feeder cells at a concentration of 4.88*10e-8M at 2 h; type: functional; in short: as §1
[17] = tested on: Onchocerca volvulus; assay: Mean motility score for treated Onchocerca volvulus excluding LLCMK2 feeder cells at a concentration of 3.1*10e-6 M at 1.5 h
[18] = tested on: Onchocerca gutturosa; assay: Mean motility score for treated Onchocerca gutturosa involving LLCMK2 feeder cells at a concentration of 3.1*10e-6 M at 4 h; type: functional; in short: as §1
[19] = tested on: Onchocerca volvulus; assay: Mean motility score for treated Onchocerca volvulus excluding LLCMK2 feeder cells at a concentration of 3.1*10e-6 M at 72 h
[20] = tested on: Onchocerca gutturosa; assay: Mean motility score for treated Onchocerca gutturosa involving LLCMK2 feeder cells at a concentration of 4.88*10e-8M at 1.5 h; type: functional; in short: as §1
[21] = tested on: Onchocerca gutturosa; assay: Mean motility score for treated Onchocerca gutturosa involving LLCMK2 feeder cells at a concentration of 5*10e-5 M at 4.5 h; type: functional; in short: as §1
[22] = tested on: Onchocerca gutturosa; assay: Colorimetric quantification of male Onchocerca gutturosa viability, expressed as % inhibition of formazan formation at 5*10e-5 M conc. by using tetrazolium Dye MTT assay; type: functional
In short: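 Single intact male O. gutturosa, cultured with LLCMK2 feeder cells in MEM + 10% heat-inactivated FCS (5% CO2), drug added from DMSO (≤0.016% DMSO in controls). MTT read after 168 h: worm in 0.5 mg/mL MTT, 30 min at 36.5 °C, formazan solubilized in DMSO 1 h at room temperature, absorbance 490 nm vs DMSO blank.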

[23] = tested on: Onchocerca volvulus; assay: Colorimetric quantification of male Onchocerca volvulus viability, expressed as % inhibition of formazan formation at 3.1*10e-6 M conc. by using tetrazolium Dye MTT assay; type: functional
In short: (§3)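 Male O. volvulus dissected from human nodules within 24 h (kept in medium on ice), cultured without feeder cells in medium with 10% serum; drug from DMSO stock. MTT after 96 h: single worm, 0.5 mg/mL MTT, 30 min at 36.5 °C, formazan dissolved in DMSO 1 h at room temperature, absorbance 490 nm against DMSO blank.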

[24] = tested on: Onchocerca gutturosa; assay: Mean motility score for treated Onchocerca gutturosa involving LLCMK2 feeder cells at a concentration of 4.88*10e-8M at 4.5 h; type: functional; in short: as §1
[25] = tested on: Onchocerca gutturosa; assay: Mean motility score for treated Onchocerca gutturosa involving LLCMK2 feeder cells at a concentration of 3.05*10e-9 M at 4.5 h; type: functional; in short: as §1
[26] = tested on: Onchocerca gutturosa; assay: Mean motility score for treated Onchocerca gutturosa involving LLCMK2 feeder cells at a concentration of 1.21*10e-8M at 96 h; type: functional; in short: as §2
[27] = tested on: Onchocerca gutturosa; assay: Mean motility score for treated Onchocerca gutturosa involving LLCMK2 feeder cells at a concentration of 1.94*10e-7M at 0.5 h; type: functional; in short: as §2
[28] = tested on: Onchocerca gutturosa; assay: Mean motility score for treated Onchocerca gutturosa involving LLCMK2 feeder cells at a concentration of 3.05*10e-9 M at 2 h; type: functional; in short: as §1
[29] = tested on: Brugia pahangi; assay: anti-filarial Activity was measured against Brugia pahangi in jirds at 50 mg/kg/day(5 days) dose; type: functional
In short: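 Jirds with established B. pahangi or A. viteae infections were given drug once daily for 5 days by subcutaneous injection, at the maximum tolerated dose and, where supply allowed, graded lower doses. Tolerance was first checked in noninfected jirds with a single 200 mg/kg oral or subcutaneous dose, watching 72 h for excessive weight loss or death. Macrofilarial suppression was the read-out.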

[30] = tested on: Onchocerca volvulus; assay: Colorimetric quantification of male Onchocerca volvulus viability, expressed as % inhibition of formazan formation at 5*10e-5 M conc. by using tetrazolium Dye MTT assay; type: functional; in short: as §3
[31] = tested on: Onchocerca gutturosa; assay: Mean motility score for treated Onchocerca gutturosa involving LLCMK2 feeder cells at a concentration of 1.21*10e-8M at 48 h; type: functional; in short: as §2

SMILES: C/C(=N\NC(=S)N1CCCCCC1)c1ccccn1
- Motility [1]: 4
- Motility [2]: 8
- Motility [3]: 9.8
- Motility [4]: 8.5
- Motility [5]: 1.6
- Motility [6]: 6
- Motility [7]: 9.8
- Motility [8]: 9.8
- Motility [9]: 9
- Motility [10]: 3.5
- Motility [11]: 9.3
- Motility [12]: 8.8
- Motility [13]: 0
- Motility [14]: 8.3
- Motility [15]: 9
- Motility [16]: 8.8
- Motility [17]: 6.4
- Motility [18]: 9
- Motility [19]: 1
- Motility [20]: 8.5
- Motility [21]: 1.8
- Inhibition [22]: 90.3%
- Inhibition [23]: 39.6%
- Motility [24]: 9.8
- Motility [25]: 9.5

SMILES: C/C(=N\NC(S)=Nc1ccccc1N)c1ccccn1
- Motility [2]: 4.4
- Motility [26]: 3.8
- Motility [5]: 4.4
- Motility [6]: 10
- Motility [27]: 9.8
- Motility [17]: 4.4
- Motility [28]: 7.5
- Motility [19]: 1.2
- Motility [21]: 9.5
- Suppression [29]: 100%
- Inhibition [22]: 72.9%
- Inhibition [23]: 65.3%
- Inhibition [30]: 53.8%
- Motility [31]: 7.3
- Motility [25]: 7.5

— ChEMBL document CHEMBL1125672, “2-acetylpyridine thiosemicarbazones. 13. Derivatives with antifilarial activity” (1991)
